Measured values pooled from the literature.
Lines come from different studies, so protocols differ.
Cell line: U-251
Effect on: cell growth or viability

SMILES | test | setting | measurement | result
CC(=O)O[C@H]1C(=O)[C@@]2(C)[C@H]([C@H](OC(=O)c3ccccc3)[C@]3(O)C[C@H](OC(=O)[C@H](O)[C@@H](NC(=O)c4ccccc4)c4ccccc4)C(C)=C1C3(C)C)[C@]1(OC(C)=O)CO[C@@H]1C[C@@H]2O | – | – | IC50 | 0.5 µg/mL
Cc1cc(NC(=O)c2cccc3cc(-c4cccc5[nH]nc(N)c45)ccc23)ccc1F | CCK-8 | 72 h | IC50 | > 20 µM
O=C1Nc2ccccc2C1=NNc1nnc2n1N=C(c1ccccc1)CS2 | SRB | 10 µM | inhibition | 50%
COc1cc(-c2ccc(-c3ccc(C(=N)N)nc3)s2)cc(OC)c1OC | SRB | – | GI50 | 1740 nM
COc1ccc(C(=O)/C=C/c2cccc(Br)c2)cc1S(N)(=O)=O | SRB | 10 µM | inhibition | 198%
COc1cccc(Oc2ccccc2NC(=O)CNC(=O)c2cccc3ccccc23)c1 | SRB | 48 h | GI50 | 240 nM
COc1ccc(-c2ccc(-c3ccc(C(=N)N)nc3)s2)cc1 | SRB | – | GI50 | 1810 nM
COc1ccc(C(=O)/C=C/c2cccnc2)cc1S(N)(=O)=O | SRB | 10 µM | inhibition | 89%
COc1nc(OCc2cccc(-c3ccccc3)c2C)ccc1CNCCNC(C)=O | MTT | – | IC50 | 4.3 µM
